Experimental data as given in ChEMBL document CHEMBL1144468, “Stepwise exposure of Staphylococcus aureus to pleuromutilins is associated with stepwise acquisition of mutations in rplC and minimally affects susceptibility to retapamulin” (2007).
In brackets after ≈: the same amount, converted by molar mass.

What was measured:
Format in all cases: functional
[1] = system: Staphylococcus aureus; experiment: Antibacterial activity against Staphylococcus aureus RN4220 with rplC G152D, D159Y and G144R mutation
Procedure, shortened: (§1)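 Third-step mutants: second-step mutants were plated on five other pleuromutilins, each at 2 times its own MIC. Colonies appearing after extended incubation were replated at the selective concentration to confirm resistance. L3 was sequenced by colony PCR. These isolates grow very slowly; colonies form on blood agar only after more than 72 h.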

[2] = system: Staphylococcus aureus; experiment: Antibacterial activity against Staphylococcus aureus RN4220 with rplC G152D, D159Y and G155R mutation; procedure, shortened: as §1
[3] = system: Staphylococcus aureus; experiment: Antibacterial activity against Staphylococcus aureus RN4220 with rplC D159Y mutation
Procedure, shortened: (§2)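 Spontaneous first-step mutants of S. aureus RN4220. An overnight brain heart infusion culture was plated on LB agar with 1.0 µg/ml tiamulin. Colonies were patched to drug-free LB for 16 h at 37°C, then replica plated on LB agar with 1, 5, 10 and 20 µg/ml tiamulin. The rplC (L3) mutation was identified by colony PCR and sequencing.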

[4] = system: Staphylococcus aureus; experiment: Antibacterial activity against Staphylococcus aureus RN4220 with rplC G152D and D159Y mutation
Procedure, shortened: (§3)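 Second-step mutants came from the first-step L3 G152D RN4220 mutant. An overnight culture (2 x 10^9 CFU total) was plated on LB agar with 10 µg/ml tiamulin. Colonies were recultured on 10 µg/ml tiamulin to confirm resistance. L3 was sequenced after colony PCR.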

[5] = system: Staphylococcus aureus; experiment: Antibacterial activity against Staphylococcus aureus RN4220 with rplC G152D and G155R mutation; procedure, shortened: as §3
[6] = system: Staphylococcus aureus; experiment: Antibacterial activity against wild type Staphylococcus aureus RN4220
[7] = system: Staphylococcus aureus; experiment: Antibacterial activity against Staphylococcus aureus RN4220 with rplC G155R mutation; procedure, shortened: as §2
[8] = system: Staphylococcus aureus; experiment: Antibacterial activity against Staphylococcus aureus RN4220 with rplC G152D, D159Y, G155R and A150T mutation; procedure, shortened: as §1
[9] = system: Staphylococcus aureus; experiment: Antibacterial activity against Staphylococcus aureus RN4220 with rplC S158L mutation; procedure, shortened: as §2
[10] = system: Staphylococcus aureus; experiment: Antibacterial activity against Staphylococcus aureus RN4220 with rplC G152D, D159Y, G155R and H134N mutation; procedure, shortened: as §1
[11] = system: Staphylococcus aureus; experiment: Antibacterial activity against Staphylococcus aureus RN4220 with rplC G152D mutation; procedure, shortened: as §2
[12] = system: Staphylococcus aureus; experiment: Antibacterial activity against Staphylococcus aureus 2A1-1 fast2 with rplC D159Y and unmapped mutation
Procedure, shortened: (§4)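 Fast-growing variants of slow third-step mutants. Single colonies were streaked on unsupplemented LB agar and held more than 3 days at 37°C. At least 2 fast-growing colonies per mutant were purified on LB agar, then taken for MIC testing and sequencing.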

[13] = system: Staphylococcus aureus; experiment: Antibacterial activity against Staphylococcus aureus 2A1-7 fast2 with rplC D159Y and unmapped mutation; procedure, shortened: as §4
[14] = system: Staphylococcus aureus; experiment: Antibacterial activity against Staphylococcus aureus 2A1-8 with rplC G152D, D159Y and unmapped mutation; procedure, shortened: as §1
[15] = system: Staphylococcus aureus; experiment: Antibacterial activity against Staphylococcus aureus 2A1-1 with rplC G152D, D159Y and unmapped mutation; procedure, shortened: as §1
[16] = system: Staphylococcus aureus; experiment: Antibacterial activity against Staphylococcus aureus 2A1-7 with rplC G152D, D159Y and unmapped mutation; procedure, shortened: as §1
[17] = system: Staphylococcus aureus; experiment: Antibacterial activity against Staphylococcus aureus 2A1-1 fast1 with rplC D159Y and unmapped mutation; procedure, shortened: as §4
[18] = system: Staphylococcus aureus; experiment: Antibacterial activity against Staphylococcus aureus 2A1-7 fast1 with rplC D159Y and unmapped mutation; procedure, shortened: as §4

## C/C(=C\C(=O)OCCCCCCCCC(=O)O)C[C@@H]1OC[C@H](C[C@@H]2O[C@H]2[C@@H](C)[C@H](C)O)[C@@H](O)[C@H]1O [MUPIROCIN]
[1]
  MIC: 0.06 µg/mL (≈ 0.12 µM)
[2]
  MIC: 0.06 µg/mL (≈ 0.12 µM)
[3]
  MIC: 0.06 µg/mL (≈ 0.12 µM)
[4]
  MIC: 0.06 µg/mL (≈ 0.12 µM)
[5]
  MIC: 0.06 µg/mL (≈ 0.12 µM)
[6]
  MIC: 0.06 µg/mL (≈ 0.12 µM)
[7]
  MIC: 0.06 µg/mL (≈ 0.12 µM)
[8]
  MIC: 0.06 µg/mL (≈ 0.12 µM)
[9]
  MIC: 0.06 µg/mL (≈ 0.12 µM)
[10]
  MIC: 0.06 µg/mL (≈ 0.12 µM)
[11]
  MIC: 0.06 µg/mL (≈ 0.12 µM)

## CN(C)[C@@H]1C(O)=C(C(N)=O)C(=O)[C@@]2(O)C(O)=C3C(=O)c4c(O)cccc4[C@@](C)(O)[C@H]3C[C@@H]12 [TETRACYCLINE]
[12]
  MIC: 0.25 µg/mL (≈ 0.563 µM)
[1]
  MIC: 0.25 µg/mL (≈ 0.563 µM)
[2]
  MIC: 0.25 µg/mL (≈ 0.563 µM)
[3]
  MIC: 0.25 µg/mL (≈ 0.563 µM)
[13]
  MIC: 0.25 µg/mL (≈ 0.563 µM)
[4]
  MIC: 0.25 µg/mL (≈ 0.563 µM)
[5]
  MIC: 0.25 µg/mL (≈ 0.563 µM)
[14]
  MIC: ≤ 0.06 µg/mL
[15]
  MIC: ≤ 0.06 µg/mL
[6]
  MIC: 0.25 µg/mL (≈ 0.563 µM)
[16]
  MIC: ≤ 0.06 µg/mL
[17]
  MIC: 0.25 µg/mL (≈ 0.563 µM)
[7]
  MIC: 0.25 µg/mL (≈ 0.563 µM)
[8]
  MIC: 0.25 µg/mL (≈ 0.563 µM)
[9]
  MIC: 0.25 µg/mL (≈ 0.563 µM)
[10]
  MIC: 0.25 µg/mL (≈ 0.563 µM)
[11]
  MIC: 0.25 µg/mL (≈ 0.563 µM)
[18]
  MIC: 0.25 µg/mL (≈ 0.563 µM)

## C[C@H]1COc2c(N3CCN(C)CC3)c(F)cc3c(=O)c(C(=O)O)cn1c23.C[C@H]1COc2c(N3CCN(C)CC3)c(F)cc3c(=O)c(C(=O)O)cn1c23.O [LEVOFLOXACIN]
[12]
  MIC: 0.25 µg/mL
[1]
  MIC: 0.25 µg/mL
[2]
  MIC: 0.25 µg/mL
[3]
  MIC: 0.5 µg/mL
[13]
  MIC: 0.25 µg/mL
[4]
  MIC: 0.25 µg/mL
[5]
  MIC: 0.25 µg/mL
[14]
  MIC: 0.25 µg/mL
[15]
  MIC: 0.25 µg/mL
[6]
  MIC: 0.5 µg/mL
[16]
  MIC: 0.25 µg/mL
[17]
  MIC: 0.5 µg/mL
[7]
  MIC: 0.5 µg/mL
[8]
  MIC: 0.125 µg/mL
[9]
  MIC: 0.5 µg/mL
[10]
  MIC: 0.5 µg/mL
[11]
  MIC: 0.5 µg/mL
[18]
  MIC: 0.25 µg/mL

## C=C[C@]1(C)C[C@@H](OC(=O)CSCCN(CC)CC)[C@]2(C)[C@H](C)CC[C@]3(CCC(=O)[C@H]32)[C@@H](C)[C@@H]1O [TIAMULIN]
[12]
  MIC: 2 µg/mL (≈ 4.05 µM)
[1]
  MIC: 32 µg/mL (≈ 64.8 µM)
[2]
  MIC: > 64 µg/mL
[3]
  MIC: 4 µg/mL (≈ 8.1 µM)
[13]
  MIC: 2 µg/mL (≈ 4.05 µM)
[4]
  MIC: 16 µg/mL (≈ 32.4 µM)
[5]
  MIC: 16 µg/mL (≈ 32.4 µM)
[14]
  MIC: 32 µg/mL (≈ 64.8 µM)
[15]
  MIC: 64 µg/mL (≈ 130 µM)
[6]
  MIC: 0.25 µg/mL (≈ 0.506 µM)
[16]
  MIC: 64 µg/mL (≈ 130 µM)
[17]
  MIC: 2 µg/mL (≈ 4.05 µM)
[7]
  MIC: 4 µg/mL (≈ 8.1 µM)
[8]
  MIC: 4 µg/mL (≈ 8.1 µM)
[9]
  MIC: 2 µg/mL (≈ 4.05 µM)
[10]
  MIC: 2 µg/mL (≈ 4.05 µM)
[11]
  MIC: 4 µg/mL (≈ 8.1 µM)
[18]
  MIC: 2 µg/mL (≈ 4.05 µM)

## C=C[C@]1(C)C[C@@H](OC(=O)CS[C@@H]2C[C@H]3CC[C@@H](C2)N3C)[C@]2(C)[C@H](C)CC[C@]3(CCC(=O)[C@H]32)[C@@H](C)[C@@H]1O [RETAPAMULIN]
[12]
  MIC: 0.25 µg/mL (≈ 0.483 µM)
[1]
  MIC: 4 µg/mL (≈ 7.73 µM)
[2]
  MIC: 4 µg/mL (≈ 7.73 µM)
[3]
  MIC: 0.25 µg/mL (≈ 0.483 µM)
[13]
  MIC: 0.25 µg/mL (≈ 0.483 µM)
[4]
  MIC: 1 µg/mL (≈ 1.93 µM)
[5]
  MIC: 1 µg/mL (≈ 1.93 µM)
[14]
  MIC: 2 µg/mL (≈ 3.86 µM)
[15]
  MIC: 8 µg/mL (≈ 15.5 µM)
[6]
  MIC: ≤ 0.06 µg/mL
[16]
  MIC: 8 µg/mL (≈ 15.5 µM)
[17]
  MIC: 0.25 µg/mL (≈ 0.483 µM)
[7]
  MIC: 0.5 µg/mL (≈ 0.966 µM)
[8]
  MIC: 0.25 µg/mL (≈ 0.483 µM)
[9]
  MIC: 0.25 µg/mL (≈ 0.483 µM)
[10]
  MIC: 0.125 µg/mL (≈ 0.241 µM)
[11]
  MIC: 0.25 µg/mL (≈ 0.483 µM)
[18]
  MIC: 0.25 µg/mL (≈ 0.483 µM)

## O=C(N[C@H](CO)[C@H](O)c1ccc([N+](=O)[O-])cc1)C(Cl)Cl [CHLORAMPHENICOL]
[12]
  MIC: 8 µg/mL (≈ 24.8 µM)
[1]
  MIC: 8 µg/mL (≈ 24.8 µM)
[2]
  MIC: 4 µg/mL (≈ 12.4 µM)
[3]
  MIC: 4 µg/mL (≈ 12.4 µM)
[13]
  MIC: 8 µg/mL (≈ 24.8 µM)
[4]
  MIC: 8 µg/mL (≈ 24.8 µM)
[5]
  MIC: 8 µg/mL (≈ 24.8 µM)
[14]
  MIC: 4 µg/mL (≈ 12.4 µM)
[15]
  MIC: 8 µg/mL (≈ 24.8 µM)
[6]
  MIC: 4 µg/mL (≈ 12.4 µM)
[16]
  MIC: 4 µg/mL (≈ 12.4 µM)
[17]
  MIC: 8 µg/mL (≈ 24.8 µM)
[7]
  MIC: 8 µg/mL (≈ 24.8 µM)
[8]
  MIC: 8 µg/mL (≈ 24.8 µM)
[9]
  MIC: 4 µg/mL (≈ 12.4 µM)
[10]
  MIC: 8 µg/mL (≈ 24.8 µM)
[11]
  MIC: 8 µg/mL (≈ 24.8 µM)
[18]
  MIC: 8 µg/mL (≈ 24.8 µM)
